Screening results deposited in PubChem by Johns Hopkins Ion Channel Center.
Shown are actives, neighbours in structure and some others; about 3.5% of the full set was active somewhere.
RGS4 inh: human RGS4 inhibition | AID 463165 | B-score at 10 µM | HEK293 M3R/RGS4 inducible, Fluo-4 calcium flux; active compounds read high; triggered by carbachol at its EC20 | 0.45% of 310,000 active | P49798;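 active means B-score, a plate-corrected calcium signal, over three deviations above library mean, with baseline fluorescence within five deviations of library mean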;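 further: RGS4 expression induced by doxycycline in cells with stable M3 receptor; B-score is computed from the integrated fluorescence ratio over baseline after carbachol; higher B-score means a larger calcium signal and so more RGS4 inhibition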
Target sequence (P49798 whole entry, looked up): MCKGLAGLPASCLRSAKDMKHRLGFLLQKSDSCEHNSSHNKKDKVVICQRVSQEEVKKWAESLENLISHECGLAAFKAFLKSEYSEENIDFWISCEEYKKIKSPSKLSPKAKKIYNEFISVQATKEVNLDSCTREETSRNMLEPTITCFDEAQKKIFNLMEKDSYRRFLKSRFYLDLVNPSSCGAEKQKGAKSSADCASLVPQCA
MrgX1 antagonist: antagonists of human MrgX1 receptor; Q96LB2; MRGX1-HEK293 calcium flux, Fluo-4, BAM8-22 antagonism; active compounds read low; B-score at 10 µM; 1.3% of 310,000 active; AID 588676;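 active means calcium-response B-score plate-corrected more than 3 library SD below zero, starting fluorescence within 5 deviations, no agonist response on first addition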;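 further: peak minus trough fluorescence over baseline after final BAM8-22 challenge near maximal dose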
Target sequence (Q96LB2 whole entry, looked up): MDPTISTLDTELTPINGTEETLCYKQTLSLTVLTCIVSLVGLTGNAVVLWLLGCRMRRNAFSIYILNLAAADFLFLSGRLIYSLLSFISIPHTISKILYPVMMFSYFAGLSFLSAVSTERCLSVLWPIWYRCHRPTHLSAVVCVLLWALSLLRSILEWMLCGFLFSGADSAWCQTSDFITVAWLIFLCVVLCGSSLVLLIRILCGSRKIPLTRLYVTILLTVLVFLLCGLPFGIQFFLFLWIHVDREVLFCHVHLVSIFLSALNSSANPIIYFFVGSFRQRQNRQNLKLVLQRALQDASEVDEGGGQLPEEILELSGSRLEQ
MrgX1 ag: activates human MrgX1 receptor signaling | Q96LB2 | MrgX1-HEK293 cells, Fluo-4 calcium fluorescence, agonist mode; active compounds read high | B-score at 10 µM | 0.44% of 310,000 active | AID 588627;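 active means calcium response B-score plate-corrected fluorescence ratio at least 3 library SD, with starting fluorescence B-score inside 5 SD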
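Test system: HEK293 cells stably expressing human MrgX1 receptor; Input: fifteen thousand cells per well; Dosing: compound delivered in addition one of three; Schedule: overnight seeding, then 1 h dark dye loading; Technique: Fluo-4 NW calcium fluorescence; Measure: B-scored fluorescence response ratio; Controls: positive and negative controls per plate.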
MrgX1 PAM: human MrgX1 positive allosteric modulation, primary screen | Q96LB2 | MrgX1-HEK293, Fluo-4 calcium flux, FDSS; active compounds read high | B-score at 10 µM | 0.63% of 310,000 active | AID 588675;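 active means plate-corrected calcium response at least 3 library SD above typical, normal starting fluorescence, not activating the receptor alone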;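 further: compound read alongside a low EC10 to EC30 dose of BAM8-22 agonist; peak minus trough fluorescence over baseline measured at the second addition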
RGS4 pot: potentiators or activators of RGS4; HEK293 M3R/inducible RGS4, carbachol calcium flux Fluo4; active compounds read low; AID 463111; 0.92% of 310,000 active; B-score at 10 µM;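 active means B-score of the integrated calcium signal more than 4 SD below the library mean, with starting fluorescence not abnormally high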;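 further: negative B-score means reduced calcium response which marks RGS4 activation or potentiation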
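Also added: carbachol at ECmax as muscarinic agonist stimulus; Assay system: HEK293 cells with stable M3R and inducible RGS4; Timing: overnight RGS4 induction, 30 min dye load 37 °C, 20 min compound RT; Measured by: Fluo4-AM (2 µM) calcium-flux fluorescence, kinetic read.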
Numbers stand for hits; n = inactive.

SMILES	RGS4 inh	MrgX1 antagonist	MrgX1 ag	MrgX1 PAM	RGS4 pot
CN(C)c1ccc(-c2sc(Nc3ccccc3)n[n+]2-c2ccc(F)cc2)cc1	n	n	47	n	n
COC(=O)C1=NN(C(=O)c2ccccc2)C(C)(O)C1 (configuration not stated)	n	n	n	n	n
CC(=O)N1CCOc2ccc(S(=O)(=O)N3CCC(C(=O)Nc4cc(C)ccc4C)CC3)cc21	n	n	n	n	n
O=C(COc1ccccc1)N1c2ccccc2Sc2ccccc21	n	n	n	n	n
CN1CCc2c(sc3c2C(=O)NC(c2ccco2)N3)C1 (configuration not stated)	n	n	27	n	n
COC(=O)C1=NN(C(=O)c2ccc(C)cc2)C(O)(c2ccc(Cl)cc2)C1 (configuration not stated)	n	n	67	n	n
CCc1ccc(C2C(C#N)=C(N)SC(N)=C2C#N)cc1	n	-5.32	n	n	n
Cc1ccsc1/C=C/c1ccc2cccc(O)c2n1	n	-5	n	n	n
O=C(CN1CCCC1)N1c2ccccc2Sc2ccc(C(F)(F)F)cc21	n	n	n	n	-8.1
CC(/C=N/NC(=O)c1ccc(Cn2cc([N+](=O)[O-])cn2)o1)=C\c1ccccc1	n	-5.4	n	n	n
O=c1oc2ccccc2n1CCCOc1ccccc1	n	n	n	n	n
COc1ccc(CCNC(=O)C23CN(Cc4ccccc4)CC2C(c2cccc([N+](=O)[O-])c2)=NO3)cc1 (configuration not stated)	n	-8.3	n	n	n
O=C(NCCCNC(=O)c1cc(Cl)ccc1Cl)c1cnccn1	n	n	n	n	n
Cc1ccc(S(=O)(=O)NCCc2ccccc2)cc1	n	n	n	n	n
Cc1ccccc1S(=O)(=O)Cc1ccc(C(=O)N2CCN(c3cccc(C)c3C)CC2)o1	n	n	n	n	-7.2
Cn1cnc([N+](=O)[O-])c1Sc1ncccc1N	n	-7.2	n	n	n
COCCNC(=O)c1cccc(OC2CCN(Cc3ccccc3OCCO)CC2)c1	n	n	n	n	n
O=C1CN(C(=O)C2CCCC2)CCN1	n	n	n	n	n
C/C(CCN1CCc2nc(-c3ccccc3)c(-c3ccccc3)cc2C1)=N\O[C@@H](C)c1cn([C@H](CO)Cc2ccccc2)nn1	n	n	n	n	-8.9
COc1cccc(-n2c(COc3ccccc3C)nnc2SCC(=O)O)c1	n	n	n	n	n
Cc1ccccc1N/C(=C(/C(Cl)=C(Cl)Cl)[N+](=O)[O-])n1nnc2ccccc21	n	-5	n	n	n
Cc1sc2nc(CSc3cccc(C(F)(F)F)c3)[nH]c(=O)c2c1C	n	-5.11	n	n	n
COCc1cc(C)nc(SCc2ccc(Cl)cc2)c1C#N	n	n	n	n	-7.62
COc1ccc(/C=C2\SC(=S)N(CCC(=O)Nc3ccccc3C(=O)O)C2=O)cc1	n	n	n	n	n
CC1(C)CC(=O)C2=C(C1)OC1=C(C(=O)CC(C)(C)C1)C2c1ccc(O)cc1O	n	n	36	n	n
SMILES	RGS4 inh	MrgX1 antagonist	MrgX1 ag	MrgX1 PAM	RGS4 pot
COCCCNCCOc1ccc(C)cc1[N+](=O)[O-]	n	-4.9	n	n	n
CC(C)(C)n1nc2c(c1NC(=O)c1cccs1)CS(=O)C2 (configuration not stated)	n	n	n	n	n
COC(=O)Cn1c(=NC(=O)c2ccc(Cl)s2)sc2cc(C)ccc21	n	-5.9	n	n	n
C=C(C)COc1ccc(-c2[nH]ncc2Oc2ccccc2OC)c(O)c1	n	n	n	n	n
CC(C)CN1C(=O)/C(=C(/C#N)C(=O)NC2CCCCC2)c2ccccc21	n	n	n	8.2	n
CC1(C)CCCC2=C1CC1C(=O)N(Cc3cccnc3)C(=O)C1C2 (configuration not stated)	n	n	n	n	n
Cc1onc(-c2ccccc2)c1C(=O)NC(=S)NNC(=O)c1ccco1	n	n	60	n	n
CSc1ccc(CN2CCN(CC=C(C)C)C(CCO)C2)cc1 (configuration not stated)	n	n	n	n	n
O=C(c1ccccc1)C(Nc1ccccn1)c1ccccc1 (configuration not stated)	n	n	n	n	-7.47
COCCNC(=O)C1(C)C=CC2(CCCCC2)N1C(=O)c1ccccc1 (configuration not stated)	n	n	n	n	n
Oc1cccc(Nc2nc(NCC3CCCO3)c3ccccc3n2)c1 (configuration not stated)	n	n	n	n	n
OCCCCNCc1ccc(OCc2ccc(Cl)cc2)cc1	n	n	n	n	-7.27
O=C(NN1C(=O)/C(=C/c2ccc(O)cc2)SC1=S)c1ccccc1O	n	-7.8	n	n	n
CC(=O)Nc1ccc(-c2csc(Nc3ccc(Cl)cn3)n2)cc1	n	n	n	7.16	n
CNS(=O)(=O)c1cccc(C(=O)NCC(c2ccco2)N(C)C)c1 (configuration not stated)	n	n	n	n	n
CC(C)c1ccc2nc3sc(C(=O)N4CCc5ccccc5C4)c(N)c3cc2c1	n	-5.8	n	n	n
COc1ccc2[nH]c(C(=O)N3CCC(Cc4ccccc4)CC3)cc2c1	n	n	n	n	n
COc1ccccc1C=NC(CO)C(O)c1ccc([N+](=O)[O-])cc1 (configuration not stated)	n	n	n	n	n
CCn1c(Cl)c(C=O)s/c1=N\S(=O)(=O)c1ccccc1	n	n	30.9	n	n
Cc1cc(-n2c(C)cc(C(=O)CSc3nc4ccccc4c(=O)n3Cc3ccco3)c2C)no1	n	-6.32	n	n	n
O=c1oc2ccccc2cc1-c1cn2cccnc2n1	n	n	n	n	n
CCOCCCn1c(=N)c(C(=O)NCc2ccc3c(c2)OCO3)cc2c(=O)n3cccc(C)c3nc21	n	n	n	n	-8.5
Nc1nc(-c2ccc([N+](=O)[O-])cc2)c(C(=O)Nc2ccc(Cl)cc2)s1	n	n	n	n	n
N#Cc1c(NC(=S)NC(=O)c2ccccc2)sc2c1CCN(CCc1ccccc1)C2	n	n	58	n	n
Cc1ccccc1N=C1SC(CC(=O)Nc2ccc3ccccc3c2)C(=O)N1Cc1ccccn1 (configuration not stated)	n	-9.7	n	n	n
